Test results reported in article PMC12062833 (RSC Medicinal Chemistry, 2025).
≈ marks a conversion by molar mass, not a printed value.

Key:
Assay type in all cases: cell-based
[1] = tested on: Escherichia coli (ATCC 25922); test: Antibacterial MIC, macrodilution method, E. coli; conditions: ATCC25922, read-out: MIC E. coli
Procedure, shortened: (§1)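 CLSI M07-A9 tube macrodilution. Strains were grown overnight on nutrient agar at 37 °C, and colonies were suspended in Mueller-Hinton broth. Inoculum was 1 × 10^6 per mL (5 × 10^5 per mL in test). DMSO stock was 5120 μg/mL. Final concentrations were 256 to […] in 2 mL. Tubes were incubated at 37 °C for 16–20 h. Controls were inoculum with and without 1% DMSO, and broth alone.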

[2] = tested on: Pseudomonas aeruginosa (ATCC 9027); test: Antibacterial MIC, macrodilution method, P. aeruginosa; conditions: ATCC9027, read-out: MIC P. aeruginosa
Procedure, shortened: as §1

[3] = tested on: Klebsiella pneumoniae (ATCC 27736); test: Antibacterial MIC, macrodilution method, K. pneumoniae; conditions: ATCC27736, read-out: MIC K. pneumoniae
Procedure, shortened: as §1

[4] = tested on: Staphylococcus aureus (ATCC 25923); test: Antibacterial MIC, macrodilution method, S. aureus; conditions: ATCC25923, read-out: MIC S. aureus
Procedure, shortened: as §1

[5] = tested on: LN-229 glioblastoma cells; test: Antiproliferative assay; conditions: Homo sapiens, LN-229, 72 h, read-out: IC50 LN-229
Procedure, shortened: (§2)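 Adherent lines were seeded at 500 (Capan-1), 1000 (LN-229, HCT-116) or 1500 (NCI-H460) cells/well and dosed after overnight incubation. Suspension lines were seeded at 2500 (HL-60, K-562, Z-138) or 5500 (DND-41) cells/well directly onto compound. Seven 5-fold concentrations ran from 100 to 0.006 μM for 72 h. Viability was read as MTS absorbance at 490 nm after 3 h, and IC50 was derived from OD values. Two independent experiments.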

[6] = tested on: Capan-1 pancreatic adenocarcinoma cells; test: Antiproliferative assay; conditions: Homo sapiens, CAPAN-1, 72 h, read-out: IC50 Capan-1
Procedure, shortened: as §2

[7] = tested on: HCT-116 colon carcinoma cells; test: Antiproliferative assay; conditions: Homo sapiens, HCT-116, 72 h, read-out: IC50 HCT-116
Procedure, shortened: as §2

[8] = tested on: NCI-H460 non-small cell lung cancer cells; test: Antiproliferative assay; conditions: Homo sapiens, NCI-H460, 72 h, read-out: IC50 NCI-H460
Procedure, shortened: as §2

[9] = tested on: HL-60 acute myeloid leukemia cells; test: Antiproliferative assay; conditions: Homo sapiens, HL-60, 72 h, read-out: IC50 HL-60
Procedure, shortened: as §2

[10] = tested on: K-562 chronic myeloid leukemia cells; test: Antiproliferative assay; conditions: Homo sapiens, K562, 72 h, read-out: IC50 K-562
Procedure, shortened: as §2

SMILES	MIC [1] [µg/mL]	MIC [2] [µg/mL]	MIC [3] [µg/mL]	MIC [4] [µg/mL]	IC50 [5] [µM]	IC50 [6] [µM]	IC50 [7] [µM]	IC50 [8] [µM]	IC50 [9] [µM]	IC50 [10] [µM]
CC(C)(O/N=C(\C(=O)N[C@@H]1C(=O)N2C(C(=O)[O-])=C(C[n+]3ccccc3)CS[C@H]12)c1csc(N)n1)C(=O)O [CAZ, ceftazidime, reference compound]	0.5 (≈ 0.915 µM)	2 (≈ 3.66 µM)	256 (≈ 468 µM)	64 (≈ 117 µM)	–	–	–	–	–	–
O=C(O)c1cn(C2CC2)c2cc(N3CCNCC3)c(F)cc2c1=O [CIP, ciprofloxacin, reference compound]	< 0.125	0.5 (≈ 1.51 µM)	> 256	0.5 (≈ 1.51 µM)	–	–	–	–	–	–
O=C(COc1ccc(-c2nc3ccc(F)cc3[nH]2)cc1)N1CCOCC1 [Compound 20, 2-(4-(6-Fluoro-1H-benzo[d]imidazol-2-yl)phenoxy)-1-morpholinoethan-1-one]	–	–	–	–	> 100	> 100	> 100	> 100	> 100	> 100
Fc1cc(-c2nc3ccccc3[nH]2)ccc1OCCN1CCOCC1 [Compound 21, 4-(2-(4-(1H-Benzo[d]imidazol-2-yl)-2-fluorophenoxy)ethyl)morpholine]	–	–	–	–	> 100	> 100	> 100	> 100	> 100	> 100
c1ccc2[nH]c(-c3ccc(OCc4cn(CCN5CCOCC5)nn4)cc3)nc2c1 [Compound 28, 4-(2-(4-((4-(1H-Benzo[d]imidazol-2-yl)phenoxy)methyl)-1H-1,2,3-triazol-1-yl)ethyl)morpholine]	256 (≈ 633 µM)	> 256	> 256	> 256	> 100	47.2 ± 0.4	> 100	> 100	≥ 70	≥ 88

The remaining lines, values ahead:

MIC [1] [µg/mL]	MIC [2] [µg/mL]	MIC [3] [µg/mL]	MIC [4] [µg/mL]	IC50 [5] [µM]	IC50 [6] [µM]	IC50 [7] [µM]	IC50 [8] [µM]	IC50 [9] [µM]	IC50 [10] [µM]	SMILES
> 256	> 256	> 256	> 256	≥ 65.1	47.7 ± 3.2	> 100	52.4 ± 1.3	46.4 ± 1.3	38.2 ± 4.5	CCN(CC)CCOc1ccc(-c2nc3ccccc3[nH]2)cc1 [Compound 12, 2-(4-(1H-Benzo[d]imidazol-2-yl)phenoxy)-N,N-diethylethan-1-amine]
> 256	> 256	> 256	> 256	> 100	> 100	> 100	> 100	> 100	> 100	O=C(COc1ccc(-c2nc3ccccc3[nH]2)cc1)N1CCOCC1 [Compound 14, 2-(4-(1H-Benzo[d]imidazol-2-yl)phenoxy)-1-morpholinoethan-1-one]
256 (≈ 744 µM)	> 256	> 256	> 256	44 ± 0.8	25.1 ± 3.7	47.2 ± 1.8	41.3 ± 3.7	29.2 ± 2.2	8.7 ± 1.1	CCN(CC)CCOc1ccc(-c2nc3ccc(Cl)cc3[nH]2)cc1 [Compound 15, 2-(4-(6-Chloro-1H-benzo[d]imidazol-2-yl)phenoxy)-N,N-diethylethan-1-amine]
–	–	–	–	44.1 ± 5.3	39.1 ± 2.1	61.1 ± 0.7	37.2 ± 4.3	51.9 ± 5.9	27.6 ± 3.3	CCN(CC)CCOc1ccc(-c2nc3ccc(F)cc3[nH]2)cc1 [Compound 18, N,N-Diethyl-2-(4-(6-fluoro-1H-benzo[d]imidazol-2-yl)phenoxy)ethan-1-amine]
–	–	–	–	0.03	3.4 ± 0.9	3.7 ± 0.3	6.1 ± 1.1	0.8 ± 0.2	4 ± 1.3	COc1cc([C@@H]2c3cc4c(cc3[C@@H](O[C@@H]3O[C@@H]5CO[C@@H](C)O[C@H]5[C@H](O)[C@H]3O)[C@H]3COC(=O)[C@H]23)OCO4)cc(OC)c1O [Etoposide, reference compound]
